From ChEMBL document CHEMBL2157903, “2-Arylbenzofuran-based molecules as multipotent Alzheimer's disease modifying agents” (Eur J Med Chem, 2012)
Activity calls are given as the source filed them. The rule behind the calls is not given here.

Key:
[1] = target: T1, Cannabinoid receptor 1 (Homo sapiens, UniProt P21554); assay: Displacement of [3H]CP-55940 from human recombinant CB1 receptor expressed in HEK293 cells at 10 uM after 90 mins; format: cell-based
Outline: (§1)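 Membranes from HEK-293 cells stably expressing human recombinant CB1 or CB2 were incubated with [³H]-CP-55,940 (0.14 nM for CB1; 0.084 nM for CB2) plus test compound for 90 min at 30 °C. Non-specific binding was defined with WIN 55212-2. Percent displacement of bound radioligand at the maximum tested concentration is reported. At least n = 3 experiments.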

[2] = target: Cholinesterase (Homo sapiens, UniProt P06276); assay: Inhibition of human serum BuChE using butyrylthiocholine iodide as substrate preincubated for 20 mins prior to substrate addition by Ellman's method
Outline: (§2)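 Ellman method with acetylthiocholine iodide (AChE) or butyrylthiocholine iodide (BuChE) as substrate. Enzyme and inhibitor preincubated 20 min at 37 °C before substrate addition. Blanks without enzyme corrected for non-enzymatic hydrolysis. Five inhibitor concentrations giving 20-80% inhibition. IC50 from linear regression of % inhibition vs log final concentration. Mean of two or three independent measurements, each in triplicate.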

[3] = target: T2, Acetylcholinesterase (Homo sapiens, UniProt P22303); assay: Inhibition of human recombinant AChE using acetylthiocholine iodide as substrate preincubated for 20 mins prior to substrate addition by Ellman's method; outline: as §2
[4] = Inhibition of amyloid beta (25 to 35) fibril formation at 10 uM incubated up to 6 hrs by UV-Vis spectrophotometric analysis
Outline: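 Aβ25-35 at 100 μM final, in 10 mM phosphate buffer pH 7.2, sonicated 1 min on addition. Compound added in MeOH at 10 μM final, with curcumin reference alongside. Polymerization followed by UV-vis at 190-380 nm over 0-6 h. Spectra of compound alone were subtracted. At least three independent runs.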

[5] = target: T1, Cannabinoid receptor 1; assay: Displacement of [3H]CP-55940 from human recombinant CB1 receptor expressed in HEK293 cells after 90 mins; format: cell-based
Outline: (§3)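 Membranes from HEK-293 cells stably expressing human recombinant CB1 (Bmax 2.5 pmol/mg) or CB2 (Bmax 4.7 pmol/mg). Incubated with [3H]-CP-55,940 (CB1 0.14 nM, Kd 0.18 nM; CB2 0.084 nM, Kd 0.31 nM) and increasing compound concentrations for 90 min at 30 °C. Non-specific binding defined with 10 […] 55212-2. IC50 by non-linear regression, converted to Ki by Cheng-Prusoff. Means of at least n = 3.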

[6] = target: T3, Cannabinoid receptor 2 (Homo sapiens, UniProt P34972); assay: Displacement of [3H]CP-55940 from human recombinant CB2 receptor expressed in HEK293 cells at 10 uM after 90 mins; format: cell-based
[7] = target: T3, Cannabinoid receptor 2; assay: Displacement of [3H]CP-55940 from human recombinant CB2 receptor expressed in HEK293 cells after 90 mins; format: cell-based; outline: as §3
[8] = target: T1, Cannabinoid receptor 1; assay: Displacement of [3H]CP-55940 from human recombinant CB1 receptor expressed in HEK293 cells at 25 uM after 90 mins; format: cell-based; outline: as §1
[9] = target: T3, Cannabinoid receptor 2; assay: Displacement of [3H]CP-55940 from human recombinant CB2 receptor expressed in HEK293 cells at 25 uM after 90 mins; format: cell-based; outline: as §1
[10] = tested on: SH-SY5Y; assay: Neuroprotective activity in human SH-SY5Y cells assessed as inhibition of amyloid beta (25 to 35)-induced cytotoxicity at 30 uM after 3 hrs by MTT assay; format: functional
Outline: (§4)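 SH-SY5Y cells in DMEM with 10% FBS were seeded at 3 × 10⁴/well for 24 h. They were exposed for 3 h at 37 °C to HFIP-pretreated unaggregated Aβ25-35 with or without compound (1–30 range). Viability was read by MTT (5 mg/mL, 2 h; isopropanol; 570/690 nm) as % of untreated control. Percentage protection is given at the highest concentration. Mean ± SD of at least two experiments.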

[11] = Inhibition of amyloid beta (25 to 35) fibril formation incubated up to 6 hrs by UV-Vis spectrophotometric analysis
Outline: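 Aβ25-35, sonicated 1 min, was mixed in 10 mM phosphate buffer (pH 7.2) with compound added in MeOH, on ice. Polymerization was followed by UV-visible spectroscopy at 190–380 nm over 0–6 h. Compound-alone spectra were subtracted, and peptide-alone and curcumin controls were run in parallel. IC50 (0.1–50 range) came from a sigmoidal least-squares fit. At least three independent runs.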

[12] = target: Amyloid-beta precursor protein (Homo sapiens) (UniProt P05067); assay: Inhibition of amyloid beta (25 to 35) binding to plasma membrane surface of human Sh-SY5Y cells at 30 uM after 30 mins by congo red-based spectrophotometry; format: cell-based
Outline: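 SH-SY5Y cells were seeded at 5 × 10³/well for 24 h, then given fresh medium with Aβ25-35 and compound for 10, 20 and 30 min. After two PBS washes, bound peptide was stained with Congo red in PBS for 20 min. Absorbance was read at 540 nm and expressed as % of untreated cells.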

[13] = tested on: SH-SY5Y; assay: Neuroprotective effect in human SH-SY5Y cells assessed as inhibition of amyloid beta (25 to 35)-induced ROS production at 30 uM after 3 hrs by DHE-based fluorimetric analysis; format: functional, cell-based
Outline: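 SH-SY5Y cells were seeded at 1 × 10⁴/well on culture slides for 24 h and treated with Aβ25-35 with or without compound for 3 h. ROS was measured with DHE loaded for 15 min in the dark, then 1 h in serum-free DMEM at 37 °C. Fluorescence microscopy covered four random fields of 50–100 cells each, scored as densitometry per cell versus untreated cells. Mean ± SD of three experiments.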

[14] = tested on: SH-SY5Y; assay: Neuroprotective activity in human SH-SY5Y cells assessed as inhibition of amyloid beta (25 to 35)-induced cytotoxicity after 3 hrs by MTT assay; format: functional, cell-based; outline: as §4
[15] = target: T2, Acetylcholinesterase; assay: Pseudo-irreversible inhibition of human recombinant AChE using acetylthiocholine iodide as substrate preincubated for 20 mins prior to substrate addition by Ellman's method
[16] = target: T2, Acetylcholinesterase; assay: Ratio of rivastigmine IC50 to compound IC50 for human recombinant AChE
[17] = Ratio of curcumin IC50 to compound IC50 for amyloid beta (25 to 35)

Amyloid-beta precursor protein (Homo sapiens), sequence (P05067 whole entry): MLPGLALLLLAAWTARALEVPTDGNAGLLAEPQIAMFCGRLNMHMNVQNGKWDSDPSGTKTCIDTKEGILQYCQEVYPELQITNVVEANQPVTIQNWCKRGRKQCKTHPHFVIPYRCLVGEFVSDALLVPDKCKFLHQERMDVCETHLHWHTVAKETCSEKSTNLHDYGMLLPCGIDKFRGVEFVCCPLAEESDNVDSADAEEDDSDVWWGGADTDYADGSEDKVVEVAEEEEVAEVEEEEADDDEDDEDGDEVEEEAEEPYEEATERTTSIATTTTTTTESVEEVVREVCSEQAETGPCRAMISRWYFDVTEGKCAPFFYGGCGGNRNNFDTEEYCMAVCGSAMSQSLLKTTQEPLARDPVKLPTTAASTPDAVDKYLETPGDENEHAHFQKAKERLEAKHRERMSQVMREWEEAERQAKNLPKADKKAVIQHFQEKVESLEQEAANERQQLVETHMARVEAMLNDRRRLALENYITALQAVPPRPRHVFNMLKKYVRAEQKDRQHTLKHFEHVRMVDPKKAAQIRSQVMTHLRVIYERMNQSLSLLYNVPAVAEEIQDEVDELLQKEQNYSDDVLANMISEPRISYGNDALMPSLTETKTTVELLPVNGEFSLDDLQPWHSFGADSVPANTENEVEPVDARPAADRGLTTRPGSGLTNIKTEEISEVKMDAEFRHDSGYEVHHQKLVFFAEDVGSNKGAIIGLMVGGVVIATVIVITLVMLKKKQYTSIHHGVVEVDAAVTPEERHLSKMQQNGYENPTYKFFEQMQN
T2 sequence (P22303 whole entry): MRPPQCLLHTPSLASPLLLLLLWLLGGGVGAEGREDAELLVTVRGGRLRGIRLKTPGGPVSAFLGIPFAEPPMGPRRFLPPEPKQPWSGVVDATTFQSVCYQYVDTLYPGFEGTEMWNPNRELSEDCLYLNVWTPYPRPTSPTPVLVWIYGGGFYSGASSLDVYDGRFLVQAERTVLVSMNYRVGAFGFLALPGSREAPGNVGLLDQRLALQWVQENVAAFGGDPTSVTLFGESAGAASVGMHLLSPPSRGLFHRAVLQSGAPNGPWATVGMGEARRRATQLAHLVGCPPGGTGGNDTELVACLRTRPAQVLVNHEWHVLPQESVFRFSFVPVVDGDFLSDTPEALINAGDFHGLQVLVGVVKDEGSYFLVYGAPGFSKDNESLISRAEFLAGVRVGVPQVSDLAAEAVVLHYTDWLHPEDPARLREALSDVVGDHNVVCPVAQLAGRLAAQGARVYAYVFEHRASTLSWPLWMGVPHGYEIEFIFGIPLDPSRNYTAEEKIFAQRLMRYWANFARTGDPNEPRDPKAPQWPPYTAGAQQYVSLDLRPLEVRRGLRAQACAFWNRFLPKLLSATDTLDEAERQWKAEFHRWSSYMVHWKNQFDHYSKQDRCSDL
Cholinesterase, sequence (P06276 whole entry): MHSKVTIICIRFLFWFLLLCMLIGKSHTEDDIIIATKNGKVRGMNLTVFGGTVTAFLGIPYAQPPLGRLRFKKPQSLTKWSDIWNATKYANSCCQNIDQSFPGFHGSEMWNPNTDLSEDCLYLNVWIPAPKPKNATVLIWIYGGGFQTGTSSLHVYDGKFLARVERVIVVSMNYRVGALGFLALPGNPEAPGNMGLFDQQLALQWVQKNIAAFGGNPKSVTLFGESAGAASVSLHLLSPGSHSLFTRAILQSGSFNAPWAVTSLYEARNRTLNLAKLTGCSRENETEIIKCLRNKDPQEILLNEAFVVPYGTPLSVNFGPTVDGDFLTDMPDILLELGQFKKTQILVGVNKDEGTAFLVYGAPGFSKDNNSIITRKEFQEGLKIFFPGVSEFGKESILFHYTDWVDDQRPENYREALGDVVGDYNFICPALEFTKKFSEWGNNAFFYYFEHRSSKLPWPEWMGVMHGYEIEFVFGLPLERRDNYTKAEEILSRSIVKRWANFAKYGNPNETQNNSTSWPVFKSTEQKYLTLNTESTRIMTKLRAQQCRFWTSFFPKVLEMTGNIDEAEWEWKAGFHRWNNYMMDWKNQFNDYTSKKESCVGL
T1 sequence (P21554 whole entry): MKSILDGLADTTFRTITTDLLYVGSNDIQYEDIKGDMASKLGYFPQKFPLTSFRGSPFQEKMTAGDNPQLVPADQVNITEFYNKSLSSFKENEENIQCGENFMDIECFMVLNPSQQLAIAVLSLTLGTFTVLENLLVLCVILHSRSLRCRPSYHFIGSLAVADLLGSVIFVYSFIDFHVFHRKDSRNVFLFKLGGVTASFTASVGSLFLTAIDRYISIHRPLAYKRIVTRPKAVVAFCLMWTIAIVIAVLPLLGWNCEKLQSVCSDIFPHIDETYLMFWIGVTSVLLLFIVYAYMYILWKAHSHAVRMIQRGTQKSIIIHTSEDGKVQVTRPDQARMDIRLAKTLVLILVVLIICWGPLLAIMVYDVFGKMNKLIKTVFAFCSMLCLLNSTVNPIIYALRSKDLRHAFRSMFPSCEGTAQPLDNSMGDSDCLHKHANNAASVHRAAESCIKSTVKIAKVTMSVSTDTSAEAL
T3 sequence (P34972 whole entry): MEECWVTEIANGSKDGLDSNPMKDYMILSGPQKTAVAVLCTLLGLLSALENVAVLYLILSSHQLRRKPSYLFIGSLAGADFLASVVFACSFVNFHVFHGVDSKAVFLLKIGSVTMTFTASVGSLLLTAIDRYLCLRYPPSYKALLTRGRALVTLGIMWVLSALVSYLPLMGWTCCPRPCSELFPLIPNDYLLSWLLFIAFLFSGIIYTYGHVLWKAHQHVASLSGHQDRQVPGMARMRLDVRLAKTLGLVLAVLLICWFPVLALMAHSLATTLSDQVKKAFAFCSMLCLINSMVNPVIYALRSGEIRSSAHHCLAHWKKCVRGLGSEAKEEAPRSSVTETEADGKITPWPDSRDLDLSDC

CN(CCCCCCCOc1ccc(-c2oc3ccccc3c2C(=O)c2cccc3ccccc23)cc1)Cc1ccccc1
Activity [1]: 13.8% | IC50 [2]: 60.1 µM | IC50 ([3]; read-out: IC50): 101 µM | inhibition [4]: 48% | EC50 [5]: > 10 µM | Ki [5]: > 10 µM | Activity [6]: 8.9% | EC50 [7]: > 10 µM | Ki [7]: > 10 µM

CCN(CC)Cc1cccc(C(=O)c2c(-c3ccc(OCCCCCCCN(C)Cc4ccccc4)cc3)oc3ccccc23)c1
Activity [1]: 29.8% | IC50 [2]: 3.18 µM | IC50 ([3]; read-out: IC50): 53 µM | inhibition [4]: Active | EC50 [5]: > 10 µM | Ki [5]: > 10 µM | Activity [6]: 47.3% | EC50 [7]: > 10 µM | Ki [7]: > 10 µM

COc1cccc(C(=O)c2c(-c3cccc(OCCCCCCCN(C)Cc4ccccc4)c3)oc3ccccc23)c1OC
IC50 [2]: 3.01 µM | IC50 [3]: Not Active | Activity [5]: inactive | Activity [7]: inactive

COc1cccc(C(=O)c2c(-c3cccc(OCCCCCCCN(C)Cc4ccccc4)c3)oc3ccccc23)c1
IC50 [2]: 1.37 µM | IC50 [3]: Not Active | Activity [5]: inactive | Activity [7]: inactive

CN(CCCCCCCOc1ccc(-c2oc3ccccc3c2C(=O)c2ccc(-c3ccccc3)cc2)cc1)Cc1ccccc1
IC50 [2]: 88.9 µM | IC50 [3]: Not Active | Activity [8]: 80% | Activity [9]: 86% | EC50 [5]: 7.74 µM | Ki [5]: 3.12 µM | EC50 [7]: 7.06 µM | Ki [7]: 1.79 µM

CN(CCCCCCCOc1ccc(-c2oc3ccccc3c2C(=O)c2ccccc2)cc1)Cc1ccccc1
Activity [1]: 8.72% | inhibition [4]: 47% | EC50 [5]: 0.79 µM | Ki [5]: 0.32 µM | inhibition at 30 µM [10]: 58.2% | Activity [6]: 47.3% | EC50 [7]: > 10 µM | Ki [7]: > 10 µM | IC50 [11]: 12.5 µM | inhibition [12]: Active | inhibition [13]: Active

COc1cc(OC)cc(C(=O)c2c(-c3cccc(OCCCCCCCN(C)Cc4ccccc4)c3)oc3ccccc23)c1
IC50 [2]: 0.048 µM | IC50 [3]: Not Active | Activity [5]: inactive | Activity [7]: inactive

Cc1cccc(C(=O)c2c(-c3cccc(OCCCCCCCN(C)Cc4ccccc4)c3)oc3ccccc23)c1
IC50 [2]: 0.4 µM | IC50 ([3]; read-out: IC50): 102 µM | inhibition [4]: 48% | Activity [5]: inactive | inhibition at 30 µM [10]: 46.2% | Activity [7]: inactive | inhibition [12]: Active | inhibition [14]: Dose-dependent effect | inhibition [13]: Active

CN(CCCCCOc1ccc(-c2cc3ccccc3o2)cc1)Cc1ccccc1
IC50 [2]: 6.6 µM | IC50 ([3]; read-out: IC50): 215 µM | inhibition [4]: Active

CNC(=O)Oc1cccc(CN(C)CCCCCCCOc2ccc(-c3oc4ccccc4c3C(=O)c3ccc(C)cc3)cc2)c1
inhibition [15]: Active | IC50 [2]: 0.88 µM | IC50 ([3]; read-out: IC50): 0.34 µM | Ratio IC50 [16]: 1

COc1ccc(C(=O)c2c(-c3cccc(OCCCCCCCN(C)Cc4ccccc4)c3)oc3ccccc23)cc1OC
IC50 [2]: 2.51 µM | IC50 [3]: Not Active | Activity [5]: inactive | Activity [7]: inactive

CCN(CC)CCOc1cccc(C(=O)c2c(-c3ccc(OCCCCCCCN(C)Cc4ccccc4)cc3)oc3ccccc23)c1
Activity [1]: 76.5% | IC50 [2]: 1.81 µM | IC50 ([3]; read-out: IC50): 37.1 µM | inhibition [4]: Active | EC50 [5]: 6.38 µM | Ki [5]: 2.57 µM | Activity [6]: 77.9% | EC50 [7]: 2.71 µM | Ki [7]: 0.69 µM

COc1cc(/C=C/C(=O)CC(=O)/C=C/c2ccc(O)c(OC)c2)ccc1O [CURCUMIN]
IC50 [11]: 10 µM

CN(CCCCCCCCOc1ccc(-c2cc3ccccc3o2)cc1)Cc1ccccc1
IC50 [2]: 7.47 µM | IC50 [3]: Not Active | inhibition [4]: Active

CN(CCCCCCCOc1ccc(-c2cc3ccccc3o2)cc1)Cc1ccccc1
Activity [1]: 57.8% | EC50 [5]: 6.95 µM | Ki [5]: 2.8 µM | Activity [6]: 21.8% | EC50 [7]: > 10 µM | Ki [7]: > 10 µM

CN(CCCCCCCCCOc1ccc(-c2cc3ccccc3o2)cc1)Cc1ccccc1
IC50 [2]: 55.6 µM | IC50 [3]: Not Active | IC50 [11]: 5.5 µM

COc1ccccc1C(=O)c1c(-c2cccc(OCCCCCCCN(C)Cc3ccccc3)c2)oc2ccccc12
IC50 [2]: 1.97 µM | IC50 [3]: Not Active | Activity [5]: inactive | Activity [7]: inactive

CCN(CC)Cc1ccc(C(=O)c2c(-c3ccc(OCCCCCCCN(C)Cc4ccccc4)cc3)oc3ccccc23)cc1
Activity [1]: 47.7% | IC50 [2]: 9.42 µM | IC50 ([3]; read-out: IC50): 100 µM | inhibition [4]: Active | EC50 [5]: > 10 µM | Ki [5]: > 10 µM | Activity [6]: 65.2% | EC50 [7]: 4.4 µM | Ki [7]: 1.12 µM

CN(CCCOc1ccc(-c2cc3ccccc3o2)cc1)Cc1ccccc1
IC50 [2]: 136 µM | IC50 [3]: Not Active | inhibition [4]: Active

CN(CCCCCCCOc1cccc(-c2cc3ccccc3o2)c1)Cc1ccccc1
IC50 [2]: 3 µM | IC50 [3]: Not Active | inhibition [4]: 81% | Ratio IC50 [17]: 2.5 | IC50 [11]: 3.9 µM

CCN(CC)CCOc1ccc(C(=O)c2c(-c3ccc(OCCCCCCCN(C)Cc4ccccc4)cc3)oc3ccccc23)cc1
Activity [1]: 35.2% | IC50 [2]: 23 µM | IC50 ([3]; read-out: IC50): 78 µM | inhibition [4]: Active | EC50 [5]: > 10 µM | Ki [5]: > 10 µM | Activity [6]: 92% | EC50 [7]: 4.65 µM | Ki [7]: 1.18 µM

CN(CCCCCCCOc1cccc(-c2oc3ccccc3c2C(=O)c2ccccc2)c1)Cc1ccccc1
IC50 [2]: 2.88 µM | IC50 ([3]; read-out: IC50): 0.24 µM | inhibition [4]: 35% | Activity [5]: inactive | inhibition at 30 µM [10]: 48.4% | Activity [7]: inactive | inhibition [12]: Active | inhibition [14]: Dose-dependent effect | inhibition [13]: Active

CN(CCCCCCCOc1ccc(-c2oc3ccccc3c2C(=O)c2ccc(OCCN3CCOCC3)cc2)cc1)Cc1ccccc1
Activity [1]: 83.1% | IC50 [2]: 21 µM | IC50 ([3]; read-out: IC50): 39 µM | inhibition [4]: Active | EC50 [5]: 1.37 µM | Ki [5]: 0.55 µM | Activity [6]: 70.6% | EC50 [7]: 2.27 µM | Ki [7]: 0.58 µM

CN(CCCCCCCOc1ccc(-c2oc3ccccc3c2C(=O)c2ccc3ccccc3c2)cc1)Cc1ccccc1
Activity [1]: 35.1% | IC50 [2]: 89.1 µM | IC50 [3]: Not Active | EC50 [5]: > 10 µM | Ki [5]: > 10 µM | Activity [6]: 6.87% | EC50 [7]: > 10 µM | Ki [7]: > 10 µM

Cc1ccc(C(=O)c2c(-c3cccc(OCCCCCCCN(C)Cc4ccccc4)c3)oc3ccccc23)cc1
IC50 [2]: 43.9 µM | IC50 [3]: Not Active | Activity [5]: inactive | Activity [7]: inactive
